HSF1 activator – increases HSF-1 driven luciferase reporter signal | actives 1.7% (n = 300,000) | NIH3T3-HGL HSF-1 luciferase reporter, MG132, 8 h; 100% = twice DMSO control signal | activation, % at 9 µM;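 active = mean replicate activation of at least 50% with a set share of replicates each reaching 50%; inconclusive = only one of those two conditions met; inactive = mean below 50% and too few replicates reaching it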;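 note: 0% = median of the neutral control wells and 100% = twice that signal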
HCV core dimer – HCV core protein dimerization inhibition. TR-FRET GST/Flag-core106 dimerization, 1536-well. inhibition, % at 5 µM. actives 0.33% (n = 300,000);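 active = inhibition above the mean of all tested compounds plus 3 SD, set per screening campaign, cut at about 45% in these data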
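Assay system: Tagged HCV core106 pair (GST and Flag) | Buffer or medium: KF-containing HEPES buffer, pH 7.45, DTT, CHAPS, BSA | Also added: Eu donor and XL665 acceptor anti-tag antibodies | Dosing: One concentration, 5 µM, in 0.5% DMSO | Timing: 4 h at 22.5 °C | Technique: TR-FRET 671 and 617 nm emission | Repeats: Singlicate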
AI-2 QS mod – modulators of Vibrio harveyi AI-2 quorum sensing system. Vibrio harveyi JMH597 AI-2 luminescence/OD600 ratio, 9 h; active compounds read low; strain lacks LuxN and CqsS sensors; 0 = neutral-control median. activity change, % at 7.5 µM. actives 0.4% (n = 300,000); in the data active = activity change below about -75%, passing the limit was not always enough; inconclusive = no clear call, values can overlap the other calls;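 note: luminescence divided by OD600 gain over 9 h not by final OD600 alone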
PHOSPHO1 block – inhibitors of human PHOSPHO1 phosphatase. inhibition, % at 13.3 µM. actives 1.1% (n = 290,000). AID 1565. recombinant PHOSPHO1, absorbance phosphatase assay; in the data active = inhibition above about 60%
Target sequence (Q8TCT1 whole entry, looked up): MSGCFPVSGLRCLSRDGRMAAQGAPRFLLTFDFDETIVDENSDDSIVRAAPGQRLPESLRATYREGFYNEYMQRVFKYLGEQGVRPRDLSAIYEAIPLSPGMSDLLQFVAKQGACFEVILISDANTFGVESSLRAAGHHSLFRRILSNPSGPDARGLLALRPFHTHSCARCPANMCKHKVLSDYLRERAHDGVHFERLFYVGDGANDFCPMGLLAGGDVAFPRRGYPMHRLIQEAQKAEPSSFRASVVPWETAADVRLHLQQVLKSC
ALR inh – blocks human ALR sulfhydryl oxidase activity. actives 3.8% (n = 290,000). AID 485317. inhibition, % (test concentration not listed). purified ALR, DTT oxidation, H2O2 HRP-luminol luminescence. P55789;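 active = mean replicate inhibition above about 79%, with every replicate also reaching it, limit read from the data; inconclusive = only one of the two criteria met; inactive = mean below limit and not every replicate reaching it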
Target sequence (P55789 whole entry, looked up): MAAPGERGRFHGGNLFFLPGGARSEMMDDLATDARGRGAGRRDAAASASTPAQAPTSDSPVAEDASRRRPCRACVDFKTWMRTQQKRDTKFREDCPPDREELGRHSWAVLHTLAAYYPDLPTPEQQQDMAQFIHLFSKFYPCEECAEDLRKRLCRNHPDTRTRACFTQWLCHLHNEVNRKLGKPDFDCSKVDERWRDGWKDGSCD
HSF1 inhib – HSF1 inhibition; NIH3T3-HGL HSE-luciferase, MG132-induced, luminescence 8 h; active compounds read low; activity change, negative = inhibition, % at 7.5 µM (by protocol); actives 0.77% (n = 300,000);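 active = more than half of replicate wells show activity change below -50%, luminescence cut by over half; inconclusive = some wells, but at most half, below -50%; inactive = no replicate well below -50%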;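 note: luciferase reports HSF-1 transcriptional activity via heat shock element; 0% = median of DMSO wells and -100% = zero luminescence signal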
Starred values were filed as active, the others as inactive; ? = inconclusive; . = not tested or not shown. Rows were chosen to be rich in hits. Some 6.8% of all compounds tested hit in one or more screens of this group.

SMILES | HSF1 activator | HCV core dimer | AI-2 QS mod | PHOSPHO1 block | ALR inh | HSF1 inhib
COc1cccc(CC2(CO)CCN(S(=O)(=O)c3ccc(OC)cc3OC)CC2)c1 | -66.5 | 5.6 | 12.8 | 45.3 | . | -55.9*
Cn1c(-c2cc(Br)ccc2O)n[nH]c1=S | . | 0.9 | 7.3 | 32.2 | 98.0* | .
CC(=O)Nc1ccc(C(=O)OCCc2ccccc2)cc1 | 56.1* | -11.6 | . | 34.8 | -3.2 | 21.9
Cc1oc(=O)c(NC(=O)c2ccc(Cl)cc2)cc1C(=O)c1ccccc1 | 83.3* | 3.0 | 24.3 | 37.3 | ? | 49.2
CC(NC(=O)c1ccco1)C(c1cccs1)N1CCN(c2ccccc2F)CC1 (stereo not drawn) | -2.5 | 0.4 | 10.0 | -7.1 | 5.1 | 3.8
Cc1cnc(NC(=O)Cc2ccc(S(=O)(=O)N3CCOCC3)s2)s1 | -20.3 | . | . | . | 92.2* | -20.3
O=C(O)c1cccc(NC(=S)NC(=O)c2ccc3ccccc3c2)c1 | -74.6 | 3.8 | 8.4 | 7.5 | 8.4 | -70.9*
COc1ccc(-c2csc3nc(-c4cccnc4)nc(Cl)c23)cc1OC | -13.0 | -1.5 | 10.0 | -12.3 | 97.6* | 5.2
CCOc1cc(C=NNC(=O)c2cccc(S(=O)(=O)N3CCCC3)c2)ccc1O | . | . | . | . | 95.1* | .
Oc1ccc(CCc2n[nH]c(=S)n2-c2ccc(F)cc2)cc1 | -11.7 | 2.7 | 23.3 | -62.7 | 80.5* | -4.7
COc1ccc(S(=O)(=O)Nc2c(C(=O)O)[nH]c3ccccc23)cc1 | -21.6 | 10.2 | 12.9 | 18.5 | 91.1* | -1.4
N#C/C(=C/c1ccc(N2CCCCCC2)o1)c1cccc(F)c1 | 80.7* | -0.2 | 11.8 | -24.5 | 1.4 | 47.9
CC1CCN(C(=O)C2CCCN(S(=O)(=O)c3ccc4c(c3)CC(C)N4C(=O)C3CC3)C2)CC1 (stereo not drawn) | 33.4 | 7.3 | 19.1 | 25.4 | -3.9 | 2.0
COc1ccc(OC)c(N(CC(=O)N2CCCC2)S(C)(=O)=O)c1 | 4.9 | -10.2 | -5.3 | 52.1 | -0.5 | -4.8
COc1ccc(CCNC(=O)Nc2cccc([N+](=O)[O-])c2)cc1 | -1.9 | 4.7 | 11.4 | 47.0 | . | 2.4
Cc1ccc(/C=C2\SC(N3CCCC3)=NC2=O)cc1 | 23.9 | -1.6 | 13.4 | 55.0 | . | 6.2
CCC1(C)Cc2c(C#N)c(N)n(-c3ccccc3)c(=S)c2CO1 (stereo not drawn) | 3.4 | 2.6 | 14.5 | 24.1 | -4.4 | -7.4
O=C(NCc1ccccc1Cl)C(=O)NCC(c1ccco1)N1CCOCC1 (stereo not drawn) | -3.5 | 3.4 | 39.7 | 30.3 | -3.9 | -7.9
COc1cccc(-c2nc(-c3ccccc3)no2)c1 | 19.5 | -3.0 | -1.5 | -8.3 | -3.6 | -2.3
CCOc1ccc2[nH]c3nc(SCC(=O)OC(C)C)nnc3c2c1 | -1.3 | 0.3 | 11.7 | 3.6 | 2.3 | 0.3
O=C(CNCc1cccs1)NC12CC3CC(CC(C3)C1)C2 | -10.3 | -3.1 | 14.5 | 24.1 | -6.7 | 1.6
CN1C(=O)c2ccc(C(=O)NCc3ccco3)cc2C1=O | 32.2 | -14.7 | 4.6 | 12.6 | 2.1 | 0.5
O=C(CSc1nnc(CNc2ccc(F)cc2)n1Cc1ccco1)N1CCOCC1 | 1.1 | -3.6 | 26.7 | 87.9* | -0.1 | 4.8
CC1CCCCN1C(=O)c1cc(-c2ccc(Cl)c(Cl)c2)on1 (stereo not drawn) | 57.1* | 7.1 | -60.5 | 6.0 | -1.6 | 35.9
Cc1ccc(NC(=O)CN(C)C(=O)Cc2ccc(Cl)cc2Cl)cc1 | -18.1 | -3.2 | 3.4 | 47.4 | -5.7 | 1.1
SMILES | HSF1 activator | HCV core dimer | AI-2 QS mod | PHOSPHO1 block | ALR inh | HSF1 inhib
O=C(NC(Cc1c[nH]c2ccccc12)C(=O)NCc1ccc(F)cc1)OCc1ccccc1 (stereo not drawn) | . | 11.1 | -8.1 | -5.7 | -1.8 | .
CCOc1ccc(CN2CCN(CC3CC3)CC2CCO)cc1 (stereo not drawn) | -4.9 | -1.2 | 20.4 | . | . | -8.0
Cc1ccc(N2CN=c3s/c(=C\c4cccnc4)c(=O)n3C2)cc1 | -26.3 | -2.1 | 6.9 | 6.4 | -9.9 | -24.2
O=C(c1ccc(-c2nnc(Nc3ccccc3)c3ccccc23)cc1)N1C[C@H]2C[C@H](C1)c1cccc(=O)n1C2 | -6.1 | 60.4* | 25.9 | 12.4 | 6.5 | 5.8
CC(C)CCNC(=O)c1csc2c1CCCCC2 | 27.0 | 2.1 | 25.9 | -5.3 | -13.3 | 9.3
Cc1cc(=O)[nH]c(N/N=C/C2=C(N3CCOCC3)C(=C\c3ccc(Cl)cc3)/CC2)n1 | 3.1 | 32.2 | 5.5 | -17.2 | 97.8* | -0.4
CC1(CCc2ccccc2)NC(=S)N(c2ccc(Cl)cc2)N1 (stereo not drawn) | -1.3 | -5.4 | -2.9 | 32.1 | 93.9* | -2.0
CCOc1cc(N2CCOCC2)c(OCC)cc1NC(=O)c1cc(-c2ccco2)nc2ccccc12 | -78.4 | -2.2 | 15.9 | 14.8 | -40.3 | -77.0*
O=C(O)C(F)=C1c2ccccc2-c2ccccc21 | 2.3 | 3.5 | 74.2 | . | 0.2 | 1.4
Oc1ccc(-c2[nH]nc(-c3ccccc3)c2-c2nc3ccccc3[nH]2)cc1 | -14.9 | 4.5 | 2.3 | -17.0 | 84.4* | -1.2
CCCCN(CC)C(=S)Nc1ccc2nc(N3CCN(C)CC3)cc(C)c2c1 | -55.3 | 1.9 | 15.5 | -20.5 | . | -55.6*
COc1ccccc1C(=O)NNC(=S)Nc1ccccc1 | -3.5 | . | 14.0 | -118.5 | . | -2.0
COc1ccc(C(=O)NC(=S)N2CCOCC2)cc1OC | -3.6 | 3.7 | -8.7 | -28.0 | -6.8 | -9.5
CCn1c(=O)c(CCC(=O)N2CCN(c3ccccn3)CC2)c(C)c2c(C)nn(-c3cccc(C)c3)c21 | 2.1 | 13.0 | 13.6 | 23.5 | 7.7 | -3.3
Nc1ccc(N=Nc2ccccc2)c2cccnc12 | 82.0* | -18.2 | 61.1 | 18.5 | . | 52.9
CCOc1ccc(CCNC(=O)CS(=O)Cc2nc(-c3ccccc3C)oc2C)cc1OCC (stereo not drawn) | 3.2 | -1.0 | 34.8 | 20.7 | 98.7* | -5.7
O=C(CNC(=S)NC(=O)c1ccccc1)c1ccccc1 | -3.4 | -6.2 | 0.2 | 7.4 | 78.6* | -0.2
COc1ccc(/C=N/n2c(-c3cc(C)[nH]n3)n[nH]c2=S)cc1 | -1.7 | 0.9 | 10.7 | -0.5 | . | 6.3
Cc1n[nH]c(=S)c2nn(-c3ccccc3F)c(C)c12 | 7.2 | . | 12.5 | 64.9* | . | -5.7
CCN(CC)C(=O)CSc1nsc(SCC(=O)N(CC)CC)c1C#N | . | -8.4 | . | 27.7 | -2.2 | .
CCOc1ccc(-c2nc(CSCC(=O)NC3CCCc4ccccc43)c(C)o2)cc1 (stereo not drawn) | 23.2 | 6.3 | 4.5 | -0.5 | 95.8* | 1.4
Cc1ccc(Cl)cc1N1CCN(C(=O)CNC(=O)c2ccc(Br)o2)CC1 | . | . | . | . | -0.7 | .

Screens from PubChem BioAssay.
